# System: Fusarium verticillioides
# Assay: Antifungal activity against Fusarium moniliforme at 20 ug after 48 hrs by cup diffusion method
# Type: functional
# Conditions: read-out: IZ
# How it was run: (§1)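 Cup diffusion on 9 cm plates seeded with 1 × 10⁶ cfu of fungi, with spores adjusted to at least 1 × 10⁶ cfu/ml in potato dextrose broth. Compound in DMF was placed in 5 mm agar cups and left 1 h to diffuse. Plates were incubated at 28 °C for 48 h and the inhibition zone read in mm. DMF was the negative control.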
row,SMILES,zone of inhibition at 20 µg/disc [mm]
1,COc1ccc(C2=NOC(CCl)CC2)cc1OC (stereo not given),26.5
2,COc1ccc(C2=NOC(C#N)CC2)cc1OC (stereo not given),12.8
3,N#CC1CCC(c2ccc3c(c2)CCC3)=NO1 (stereo not given),13.5
4,Cc1ccc(C2=NOC(CO)CC2)cc1 (stereo not given),15.8
5,Cc1ccc(C2=NOC(Cc3ccc4c(c3)OCO4)CC2)cc1 (stereo not given),19.5

# System: Fusarium oxysporum
# Assay: Antifungal activity against Fusarium oxysporum at 20 ug after 48 hrs by cup diffusion method
# Type: functional
# Conditions: read-out: IZ
# How it was run: as §1
row,SMILES,zone of inhibition at 20 µg/disc [mm]
1,COc1ccc(C2=NOC(CCl)CC2)cc1OC (stereo not given),28.7
2,COc1ccc(C2=NOC(C#N)CC2)cc1OC (stereo not given),15.5
3,N#CC1CCC(c2ccc3c(c2)CCC3)=NO1 (stereo not given),17.7
4,Cc1ccc(C2=NOC(CO)CC2)cc1 (stereo not given),19.8
5,Cc1ccc(C2=NOC(Cc3ccc4c(c3)OCO4)CC2)cc1 (stereo not given),24.5

# System: Aspergillus flavus
# Assay: Antifungal activity against Aspergillus flavus after 48 hrs by cup diffusion method
# Type: functional
# Conditions: not given
row,SMILES,MIC [µg/mL]
1,N#CC1CCC(c2ccc3c(c2)CCC3)=NO1 (stereo not given),40
2,Cc1ccc(C2=NOC(CO)CC2)cc1 (stereo not given),30
3,Cc1ccc(C2=NOC(Cc3ccc4c(c3)OCO4)CC2)cc1 (stereo not given),15

# Next, values leading:
row,MIC [µg/mL],SMILES
1,15,COc1ccc(C2=NOC(CCl)CC2)cc1OC (stereo not given)
2,35,COc1ccc(C2=NOC(C#N)CC2)cc1OC (stereo not given)

# System: Aspergillus niger
# Assay: Antifungal activity against Aspergillus niger after 48 hrs by cup diffusion method
# Type: functional
# Conditions: not given
row,SMILES,MIC [µg/mL]
1,N#CC1CCC(c2ccc3c(c2)CCC3)=NO1 (stereo not given),35
2,Cc1ccc(C2=NOC(CO)CC2)cc1 (stereo not given),35
3,Cc1ccc(C2=NOC(Cc3ccc4c(c3)OCO4)CC2)cc1 (stereo not given),20

# Second part, the compound after the results:
row,MIC [µg/mL],SMILES
1,20,COc1ccc(C2=NOC(CCl)CC2)cc1OC (stereo not given)
2,35,COc1ccc(C2=NOC(C#N)CC2)cc1OC (stereo not given)

# System: Fusarium verticillioides
# Assay: Antifungal activity against Fusarium moniliforme after 48 hrs by cup diffusion method
# Type: functional
# Conditions: not given
row,SMILES,MIC [µg/mL]
1,N#CC1CCC(c2ccc3c(c2)CCC3)=NO1 (stereo not given),40
2,Cc1ccc(C2=NOC(CO)CC2)cc1 (stereo not given),30
3,Cc1ccc(C2=NOC(Cc3ccc4c(c3)OCO4)CC2)cc1 (stereo not given),20

# Next, values leading:
row,MIC [µg/mL],SMILES
1,15,COc1ccc(C2=NOC(CCl)CC2)cc1OC (stereo not given)
2,30,COc1ccc(C2=NOC(C#N)CC2)cc1OC (stereo not given)

# System: Fusarium oxysporum
# Assay: Antifungal activity against Fusarium oxysporum after 48 hrs by cup diffusion method
# Type: functional
# Conditions: not given
row,SMILES,MIC [µg/mL]
1,N#CC1CCC(c2ccc3c(c2)CCC3)=NO1 (stereo not given),35
2,Cc1ccc(C2=NOC(CO)CC2)cc1 (stereo not given),25
3,Cc1ccc(C2=NOC(Cc3ccc4c(c3)OCO4)CC2)cc1 (stereo not given),10

# The remaining lines, values ahead:
row,MIC [µg/mL],SMILES
1,10,COc1ccc(C2=NOC(CCl)CC2)cc1OC (stereo not given)
2,30,COc1ccc(C2=NOC(C#N)CC2)cc1OC (stereo not given)

# System: Klebsiella pneumoniae
# Assay: Antibacterial activity against Klebsiella pneumoniae […] at 20 ug after 24 hrs by cup diffusion method
# Type: functional
# Conditions: read-out: IZ
# How it was run: (§2)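 Agar cup diffusion. Plates of sterile medium in 9 cm dishes were seeded with 1 × 10⁵ cfu of bacteria, with the suspension adjusted to at least 1 × 10⁵ cfu/ml in nutrient broth. Compound in DMF was placed in 5 mm cups and pre-diffused for 1 h. Plates were incubated at 37 °C for 24 h and the inhibition zone measured in mm. DMF served as negative control.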
row,SMILES,zone of inhibition at 20 µg/disc [mm]
1,COc1ccc(C2=NOC(CCl)CC2)cc1OC (stereo not given),17
2,COc1ccc(C2=NOC(C#N)CC2)cc1OC (stereo not given),7.75
3,N#CC1CCC(c2ccc3c(c2)CCC3)=NO1 (stereo not given),23.8
4,Cc1ccc(C2=NOC(CO)CC2)cc1 (stereo not given),19.8
5,Cc1ccc(C2=NOC(Cc3ccc4c(c3)OCO4)CC2)cc1 (stereo not given),19.7

# System: Escherichia coli
# Assay: Antibacterial activity against Escherichia coli MTCC 443 at 20 ug after 24 hrs by cup diffusion method
# Type: functional
# Conditions: MTCC 443, 24 h, read-out: IZ
# How it was run: as §2
row,SMILES,zone of inhibition at 20 µg/disc [mm]
1,COc1ccc(C2=NOC(CCl)CC2)cc1OC (stereo not given),13.8
2,COc1ccc(C2=NOC(C#N)CC2)cc1OC (stereo not given),10.5
3,N#CC1CCC(c2ccc3c(c2)CCC3)=NO1 (stereo not given),15.5
4,Cc1ccc(C2=NOC(CO)CC2)cc1 (stereo not given),8.83
5,Cc1ccc(C2=NOC(Cc3ccc4c(c3)OCO4)CC2)cc1 (stereo not given),10.7

# System: Pseudomonas aeruginosa
# Assay: Antibacterial activity against Pseudomonas aeruginosa MTCC 1688 at 20 ug after 24 hrs by cup diffusion method
# Type: functional
# Conditions: MTCC 1688, 24 h, read-out: IZ
# How it was run: as §2
row,SMILES,zone of inhibition at 20 µg/disc [mm]
1,COc1ccc(C2=NOC(CCl)CC2)cc1OC (stereo not given),9.83
2,COc1ccc(C2=NOC(C#N)CC2)cc1OC (stereo not given),24.5
3,N#CC1CCC(c2ccc3c(c2)CCC3)=NO1 (stereo not given),31.5
4,Cc1ccc(C2=NOC(CO)CC2)cc1 (stereo not given),10.8
5,Cc1ccc(C2=NOC(Cc3ccc4c(c3)OCO4)CC2)cc1 (stereo not given),11.2

# System: Staphylococcus aureus
# Assay: Antibacterial activity against Staphylococcus aureus MTCC 737 at 20 ug after 24 hrs by cup diffusion method
# Type: functional
# Conditions: MTCC 737, 24 h, read-out: IZ
# How it was run: as §2
row,SMILES,zone of inhibition at 20 µg/disc [mm]
1,COc1ccc(C2=NOC(CCl)CC2)cc1OC (stereo not given),17.8
2,COc1ccc(C2=NOC(C#N)CC2)cc1OC (stereo not given),15.5
3,N#CC1CCC(c2ccc3c(c2)CCC3)=NO1 (stereo not given),17.7
4,Cc1ccc(C2=NOC(CO)CC2)cc1 (stereo not given),7.5
5,Cc1ccc(C2=NOC(Cc3ccc4c(c3)OCO4)CC2)cc1 (stereo not given),12.8

# System: Escherichia coli
# Assay: Antibacterial activity against Escherichia coli MTCC 443 after 24 hrs by cup diffusion method
# Type: functional
# Conditions: MTCC 443, 24 h
row,SMILES,MIC [µg/mL]
1,N#CC1CCC(c2ccc3c(c2)CCC3)=NO1 (stereo not given),25
2,Cc1ccc(C2=NOC(CO)CC2)cc1 (stereo not given),35
3,Cc1ccc(C2=NOC(Cc3ccc4c(c3)OCO4)CC2)cc1 (stereo not given),25

# The remaining lines, values ahead:
row,MIC [µg/mL],SMILES
1,20,COc1ccc(C2=NOC(CCl)CC2)cc1OC (stereo not given)
2,25,COc1ccc(C2=NOC(C#N)CC2)cc1OC (stereo not given)

# System: Klebsiella pneumoniae
# Assay: Antibacterial activity against Klebsiella pneumoniae […] after 24 hrs by cup diffusion method
# Type: functional
# Conditions: not given
row,SMILES,MIC [µg/mL]
1,N#CC1CCC(c2ccc3c(c2)CCC3)=NO1 (stereo not given),20
2,Cc1ccc(C2=NOC(CO)CC2)cc1 (stereo not given),30
3,Cc1ccc(C2=NOC(Cc3ccc4c(c3)OCO4)CC2)cc1 (stereo not given),20

# The remaining lines, values ahead:
row,MIC [µg/mL],SMILES
1,10,COc1ccc(C2=NOC(CCl)CC2)cc1OC (stereo not given)
2,15,COc1ccc(C2=NOC(C#N)CC2)cc1OC (stereo not given)

# System: Pseudomonas aeruginosa
# Assay: Antibacterial activity against Pseudomonas aeruginosa MTCC 1688 after 24 hrs by cup diffusion method
# Type: functional
# Conditions: MTCC 1688, 24 h
row,SMILES,MIC [µg/mL]
1,N#CC1CCC(c2ccc3c(c2)CCC3)=NO1 (stereo not given),15
2,Cc1ccc(C2=NOC(CO)CC2)cc1 (stereo not given),25
3,Cc1ccc(C2=NOC(Cc3ccc4c(c3)OCO4)CC2)cc1 (stereo not given),20

# Second part, the compound after the results:
row,MIC [µg/mL],SMILES
1,15,COc1ccc(C2=NOC(CCl)CC2)cc1OC (stereo not given)
2,10,COc1ccc(C2=NOC(C#N)CC2)cc1OC (stereo not given)

# System: Staphylococcus aureus
# Assay: Antibacterial activity against Staphylococcus aureus MTCC 737 after 24 hrs by cup diffusion method
# Type: functional
# Conditions: MTCC 737, 24 h
row,SMILES,MIC [µg/mL]
1,N#CC1CCC(c2ccc3c(c2)CCC3)=NO1 (stereo not given),15
2,Cc1ccc(C2=NOC(CO)CC2)cc1 (stereo not given),25
3,Cc1ccc(C2=NOC(Cc3ccc4c(c3)OCO4)CC2)cc1 (stereo not given),15

# Further lines, results first:
row,MIC [µg/mL],SMILES
1,10,COc1ccc(C2=NOC(CCl)CC2)cc1OC (stereo not given)
2,15,COc1ccc(C2=NOC(C#N)CC2)cc1OC (stereo not given)

# System: Aspergillus flavus
# Assay: Antifungal activity against Aspergillus flavus at 20 ug after 48 hrs by cup diffusion method
# Type: functional
# Conditions: read-out: IZ
# How it was run: as §1
row,SMILES,zone of inhibition at 20 µg/disc [mm]
1,COc1ccc(C2=NOC(CCl)CC2)cc1OC (stereo not given),20.8
2,COc1ccc(C2=NOC(C#N)CC2)cc1OC (stereo not given),10.5
3,N#CC1CCC(c2ccc3c(c2)CCC3)=NO1 (stereo not given),9.5
4,Cc1ccc(C2=NOC(CO)CC2)cc1 (stereo not given),12.5
5,Cc1ccc(C2=NOC(Cc3ccc4c(c3)OCO4)CC2)cc1 (stereo not given),17.8

# System: Aspergillus niger
# Assay: Antifungal activity against Aspergillus niger at 20 ug after 48 hrs by cup diffusion method
# Type: functional
# Conditions: read-out: IZ
# How it was run: as §1
row,SMILES,zone of inhibition at 20 µg/disc [mm]
1,COc1ccc(C2=NOC(CCl)CC2)cc1OC (stereo not given),18.7
2,COc1ccc(C2=NOC(C#N)CC2)cc1OC (stereo not given),11.5
3,N#CC1CCC(c2ccc3c(c2)CCC3)=NO1 (stereo not given),10.7
4,Cc1ccc(C2=NOC(CO)CC2)cc1 (stereo not given),11.5
5,Cc1ccc(C2=NOC(Cc3ccc4c(c3)OCO4)CC2)cc1 (stereo not given),15.7

# — ChEMBL document CHEMBL1152843, “Synthesis of new series of 5,6-dihydro-4H-1,2-oxazines via hetero Diels-Alder reaction and evaluation of antimicrobial activity” (2009)
